Publication PMC5429141 (Nature structural & molecular biology, 2016)

Key:
EcTrmD G141A = experiment: Pre-steady-state methyl transfer kinetics, G141A mutant; assay type: biochemical, E. coli; details: G141A relative to wild-type enzyme
EcTrmD D177*A = experiment: Pre-steady-state methyl transfer kinetics, D177*A mutant; assay type: biochemical, E. coli; details: D177*A relative to wild-type enzyme
EcTrmD Y115A = experiment: Pre-steady-state methyl transfer kinetics, Y115A mutant; assay type: biochemical, E. coli; details: Y115A relative to wild-type enzyme
EcTrmD H180*A = experiment: Pre-steady-state methyl transfer kinetics, H180*A mutant; assay type: biochemical, E. coli; details: H180*A relative to wild-type enzyme
wild-type TrmD dimer = wild-type TrmD dimer (Escherichia coli, UniProt P0A873); experiment: Fluorescence titration; assay type: binding, E. coli; details: wild-type enzyme; room temperature; pH 8.0
Chain of wild-type TrmD dimer (P0A873 whole entry): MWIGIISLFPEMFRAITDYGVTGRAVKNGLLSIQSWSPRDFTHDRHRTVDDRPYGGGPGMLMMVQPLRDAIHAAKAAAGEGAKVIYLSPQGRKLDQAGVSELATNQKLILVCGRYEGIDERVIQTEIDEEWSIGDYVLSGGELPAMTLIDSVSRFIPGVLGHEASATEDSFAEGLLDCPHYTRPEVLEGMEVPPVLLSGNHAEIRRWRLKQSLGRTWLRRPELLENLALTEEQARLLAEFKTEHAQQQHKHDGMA
In short: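 His-tagged enzyme expressed in E. coli SG13009 and purified by cobalt-affinity and MonoQ ion-exchange chromatography. Concentration was measured by Bradford against BSA and corrected for active dimer fraction. Increasing AdoMet was added to the dimer, and intrinsic Trp fluorescence quenching was followed with excitation at 295 nm and emission at 304–400 nm.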

EcTrmD E116A = experiment: Pre-steady-state methyl transfer kinetics, E116A mutant; assay type: biochemical, E. coli; details: E116A relative to wild-type enzyme
EcTrmD Q90A = experiment: Pre-steady-state methyl transfer kinetics, Q90A mutant; assay type: biochemical, E. coli; details: Q90A relative to wild-type enzyme
EcTrmD S170*A = experiment: Pre-steady-state methyl transfer kinetics, S170*A mutant; assay type: biochemical, E. coli; details: S170*A relative to wild-type enzyme
TrmD Y115A dimer = TrmD Y115A dimer (Escherichia coli, UniProt P0A873, Y115A); assay type: binding, E. coli; details: Y115 mutant; room temperature; pH 8.0
Chain of TrmD Y115A dimer (P0A873 whole entry Y115A): as the sequence (P0A873 whole entry) above, with Y115A counted along it

EcTrmD D169*A = experiment: Pre-steady-state methyl transfer kinetics, D169*A mutant; assay type: biochemical, E. coli; details: D169*A relative to wild-type enzyme
EcTrmD G55A = experiment: Pre-steady-state methyl transfer kinetics, G55A mutant; assay type: biochemical, E. coli; details: G55A relative to wild-type enzyme
EcTrmD Y115F = experiment: Pre-steady-state methyl transfer kinetics, Y115F mutant; assay type: biochemical, E. coli; details: Y115F relative to wild-type enzyme
EcTrmD P89A = experiment: Pre-steady-state methyl transfer kinetics, P89A mutant; assay type: biochemical, E. coli; details: P89A relative to wild-type enzyme
EcTrmD P89W = experiment: Pre-steady-state methyl transfer kinetics, P89W mutant; assay type: biochemical, E. coli; details: P89W relative to wild-type enzyme
wild-type EcTrmD = wild-type EcTrmD (Escherichia coli, UniProt P0A873); assay type: biochemical, E. coli; details: single turnover, 37 °C
Chain of wild-type EcTrmD (P0A873 whole entry): as the sequence (P0A873 whole entry) above

EcTrmD G59A = experiment: Pre-steady-state methyl transfer kinetics, G59A mutant; assay type: biochemical, E. coli; details: G59A relative to wild-type enzyme
EcTrmD G134A = experiment: Pre-steady-state methyl transfer kinetics, G134A mutant; assay type: biochemical, E. coli; details: G134A relative to wild-type enzyme
EcTrmD Y136A = experiment: Pre-steady-state methyl transfer kinetics, Y136A mutant; assay type: biochemical, E. coli; details: Y136A relative to wild-type enzyme
EcTrmD Y86A = experiment: Pre-steady-state methyl transfer kinetics, Y86A mutant; assay type: biochemical, E. coli; details: Y86A relative to wild-type enzyme
EcTrmD R154A = experiment: Pre-steady-state methyl transfer kinetics, R154A mutant; assay type: biochemical, E. coli; details: R154A relative to wild-type enzyme

## C[S+](CC[C@H](N)C(=O)[O-])C[C@H]1O[C@@H](n2cnc3c(N)ncnc32)[C@H](O)[C@@H]1O (some centres unmarked) [AdoMet, S-adenosyl methionine]
EcTrmD G141A
  fold-change in Kd (AdoMet), decrease in AdoMet binding: 32.2 fold
EcTrmD D177*A
  fold-change in Kd (AdoMet), decrease in AdoMet binding: 9.0 fold
EcTrmD Y115A
  fold-change in Kd (AdoMet), effect on AdoMet binding: 6.3 fold
EcTrmD H180*A
  fold-change in Kd (AdoMet), decrease in AdoMet binding: 4.4 fold
wild-type TrmD dimer
  binding stoichiometry of AdoMet per dimer: two molecules of AdoMet per dimer
EcTrmD E116A
  fold-change in Kd (AdoMet), effect on AdoMet binding: 6.0 fold
EcTrmD Q90A
  fold-change in Kd (AdoMet), effect on AdoMet binding: 1.2 fold
EcTrmD S170*A
  fold-change in Kd (AdoMet), decrease in AdoMet binding: 2.6 fold
TrmD Y115A dimer
  binding stoichiometry of AdoMet per dimer: two molecules of AdoMet per dimer
EcTrmD D169*A
  effect on AdoMet binding: neither had an effect
EcTrmD G55A
  fold-change in Kd (AdoMet), effect on AdoMet binding: 12.8 fold
EcTrmD Y115F
  fold-change in Kd (AdoMet), effect on AdoMet binding: 8.0 fold
EcTrmD P89A
  fold-change in Kd (AdoMet), effect on AdoMet binding: 2.6 fold
EcTrmD P89W
  fold-change in Kd (AdoMet), effect on AdoMet binding: 23 fold
wild-type EcTrmD
  kchem from enzyme titration of AdoMet: 0.113 ± 0.003 s⁻¹
EcTrmD G59A
  fold-change in Kd (AdoMet), effect on AdoMet binding: 3.2 fold
EcTrmD G134A
  fold-change in Kd (AdoMet), decrease in AdoMet binding: 19.0 fold
EcTrmD Y136A
  fold-change in Kd (AdoMet), decrease in AdoMet binding: 8.4 fold
EcTrmD Y86A
  fold-change in Kd (AdoMet), effect on AdoMet binding: 2.8 fold
EcTrmD R154A
  effect on AdoMet binding: neither had an effect
